The source made the active and inactive calls. The calls are words filed in the database; no cut-off is given here.
Key:
[1] = Inhibition of hexa-His-tagged human soluble epoxide hydrolase N-terminal phosphatase domain expressed in Escherichia coli BL21(DE3) pre-incubated for 30 mins before FDP substrate addition by fluorescence based assay
[2] = biological target: T1, Bifunctional epoxide hydrolase 2 (Homo sapiens, UniProt P34913); test: Inhibition of phosphatase activity of full length human soluble epoxide hydrolase pre-incubated for 30 mins before FDP substrate addition by fluorescence based assay
T1 sequence (P34913 whole entry): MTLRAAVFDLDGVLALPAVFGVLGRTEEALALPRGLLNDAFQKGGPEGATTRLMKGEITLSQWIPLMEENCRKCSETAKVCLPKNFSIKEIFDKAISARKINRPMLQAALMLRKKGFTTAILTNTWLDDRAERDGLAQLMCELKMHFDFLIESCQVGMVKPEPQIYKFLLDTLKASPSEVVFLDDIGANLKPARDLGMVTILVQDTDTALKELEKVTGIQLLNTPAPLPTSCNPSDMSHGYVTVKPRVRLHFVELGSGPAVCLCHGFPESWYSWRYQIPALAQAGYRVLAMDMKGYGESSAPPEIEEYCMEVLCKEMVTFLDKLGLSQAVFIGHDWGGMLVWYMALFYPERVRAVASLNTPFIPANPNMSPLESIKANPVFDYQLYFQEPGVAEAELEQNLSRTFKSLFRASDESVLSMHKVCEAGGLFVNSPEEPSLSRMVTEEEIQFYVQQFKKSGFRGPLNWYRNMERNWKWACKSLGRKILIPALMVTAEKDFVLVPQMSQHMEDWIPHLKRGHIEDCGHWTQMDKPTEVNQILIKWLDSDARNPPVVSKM

[3] = biological target: T1, Bifunctional epoxide hydrolase 2; test: Inhibition of hexa-His-tagged human soluble epoxide hydrolase C-terminal hydrolase domain expressed in Escherichia coli BL21(DE3) pre-incubated for 30 mins before PHOME substrate addition by fluorescence based assay
[4] = biological target: T1, Bifunctional epoxide hydrolase 2; test: Inhibition of hydrolase activity of full length human soluble epoxide hydrolase pre-incubated for 30 mins before PHOME substrate addition by fluorescence based assay
Summary of the method: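 Hydrolase assay with 0.1 μM full-length enzyme in Bis-Tris pH 7 containing 0.1 mg/mL BSA and 0.01% Triton X-100. Reaction started with PHOME (50 μM final). Triplicates.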

Homo sapiens [5] = species on record: Homo sapiens
[6] = biological target: T2, Bifunctional epoxide hydrolase 2 (Homo sapiens) (UniProt P34913); test: Induction of stabilization of hexa-His-tagged human soluble epoxide hydrolase C-terminal hydrolase domain expressed in Escherichia coli BL21(DE3) at 50 uM by differential scanning fluorimetry
T2 sequence (whole entry): T1 sequence (P34913 whole entry)

Homo sapiens [7] = species on record: Homo sapiens; test: Induction of stabilization of hexa-His-tagged human soluble epoxide hydrolase N-terminal phosphatase domain expressed in Escherichia coli BL21(DE3) at 50 uM by differential scanning fluorimetry

IC50 [1] [nM]	Structure (SMILES)	other results
44000	N#Cc1ccc(-c2nc(CCC(=O)O)oc2-c2ccccc2)cc1	
4000	O=C(O)CCCc1nc(-c2ccc(Cl)c(Cl)c2)c(-c2cccnc2)o1	
33000	O=C(O)CCc1nc(-c2ccc(C(F)(F)F)cc2)c(-c2ccccc2)o1	
17000	O=C(O)CCc1nc(-c2ccc(Cl)cc2Cl)c(-c2ccccc2)o1	
140	C#Cc1cccc(-c2oc(CCCC(=O)O)nc2-c2ccc(Cl)c(Cl)c2)c1	
9000	O=C(O)CCc1nc(-c2cc(Cl)cc(Cl)c2)c(-c2ccccc2)o1	
310	Cc1cccc(-c2oc(CCCC(=O)O)nc2-c2ccc(Cl)c(Cl)c2)c1	
120	O=C(O)CCc1nc(-c2ccc(Cl)c(Cl)c2)c(-c2ccccc2)o1	
550	CC(=O)N[C@@H](CSC/C=C(\C)CC/C=C(\C)CCC=C(C)C)C(=O)O	IC50 [2]: 2040 nM; IC50 [3]: > 300000 nM; ΔTm (Homo sapiens [5]): 3.4 °C; IC50 [4]: > 300000 nM
280	O=C(O)CCCc1nc(-c2ccc(Cl)c(Cl)c2)c(-c2cc(F)ccc2F)o1	
3000	O=C(O)CCCc1nc(-c2ccc(Cl)c(Cl)c2)c(Br)o1	
10000	N#Cc1cccc(-c2nc(CCC(=O)O)oc2-c2ccccc2)c1	
410	O=C(O)CCCc1nc(-c2ccc(Cl)c(Cl)c2)c(-c2cccc(C(F)(F)F)c2)o1	
120	O=C(O)CCCc1nc(-c2ccc(Cl)c(Cl)c2)c(-c2cccc(F)c2)o1	
7000	O=C(O)CCc1nc(-c2cccc(F)c2)c(-c2ccccc2)o1	
40000	O=C(O)CCc1nc(-c2ccccc2F)c(-c2ccccc2)o1	

IC50 [1] [nM]	Structure (SMILES)	other results
230	O=C(O)CCCc1nc(-c2ccc(Cl)c(Cl)c2)c(-c2cccc(Cl)c2)o1	
9000	O=C(O)CCc1nc(-c2ccc(F)cc2)c(-c2ccccc2)o1	
12000	O=C(O)c1ccc(-c2nc(-c3ccc(Cl)c(Cl)c3)c(-c3ccccc3)o2)cc1	
> 50000	O=C(O)CCCc1nc(-c2ccc(Cl)c(Cl)c2)co1	
2000	O=C(O)CCc1nc(-c2ccc(Cl)c(C(F)(F)F)c2)c(-c2ccccc2)o1	
310	O=C(O)CCCc1nc(-c2ccc(Cl)c(Cl)c2)c(-c2ccccc2F)o1	
33000	O=C(O)CCc1nc(-c2ccccc2Cl)c(-c2ccccc2)o1	
310	COc1cccc(-c2oc(CCCC(=O)O)nc2-c2ccc(Cl)c(Cl)c2)c1	
18000	COc1ccc(-c2nc(CCC(=O)O)oc2-c2ccccc2)cc1	
20000	O=C(O)CCCc1nc(-c2ccc(Cl)c(Cl)c2)c(-c2ccncc2)o1	
	O=C(Nc1ccc(I)cc1)NC1CCCCC1	Activity [6]: Active; Activity (Homo sapiens [7]): inactive
150	O=C(O)c1cccc(-c2nc(-c3ccc(Cl)c(Cl)c3)c(-c3ccccc3)o2)c1	
3000	O=C(O)CCc1nc(-c2ccc(Cl)cc2)c(-c2ccccc2)o1	
15000	O=C(O)c1ccccc1-c1nc(-c2ccc(Cl)c(Cl)c2)c(-c2ccccc2)o1	
120	N#Cc1cccc(-c2oc(CCCC(=O)O)nc2-c2ccc(Cl)c(Cl)c2)c1	
510	O=C(O)/C=C/c1nc(-c2ccc(Cl)c(Cl)c2)c(-c2ccccc2)o1	

Structure (SMILES)	IC50 [1] [nM]	other results
O=c1c2ccccc2[se]n1-c1ccccc1 [EBSELEN]	290	IC50 [2]: 420 nM; IC50 [3]: 110 nM; IC50 [4]: 300 nM

Reference: ChEMBL document CHEMBL4414562, “Discovery of the First in Vivo Active Inhibitors of the Soluble Epoxide Hydrolase Phosphatase Domain” (J Med Chem, 2019)
